Source: ChEMBL document CHEMBL1124627, “Long-acting dihydropyridine calcium antagonists. 3. Synthesis and structure-activity relationships for a series of 2-[(heterocyclylmethoxy)methyl] derivatives” (J Med Chem, 1989)

What was measured:
[1] = biological target: Voltage-dependent L-type calcium channel subunit alpha-1C (Rattus norvegicus, UniProt P22002); assay: Selectivity for vascular (Ca pIC50) over cardiac (negative inotropy IC25) calcium channels; format: functional
[2] = species on record: Rattus norvegicus; assay: Negative logarithm of molar concentration required to block calcium-induced contraction of potassium depolarized rat aorta by 50%; format: functional
[3] = species on record: Cavia porcellus; assay: Negative logarithm of the molar concentration required to depress contraction in the Langendorff-perfused guinea pig heart by 25%.; format: functional
[4] = system: Canis familiaris; assay: Coronary vasodilator activity in dogs, after administration of a dose of 150 micorg/kg intravenously; format: functional, Canis lupus familiaris
Outline: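 Anesthetized beagle dogs fitted with catheters for blood pressure, left ventricular pressure and intravenous dosing. Coronary blood flow was measured by hydrogen clearance with platinum electrodes in the coronary sinus and femoral artery, and cardiac output by thermodilution. Coronary vascular resistance was derived from these measurements. A single intravenous dose was given, and the CVR fall was followed over time to assess duration of action.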

Sequence of Voltage-dependent L-type calcium channel subunit alpha-1C (P22002 whole entry): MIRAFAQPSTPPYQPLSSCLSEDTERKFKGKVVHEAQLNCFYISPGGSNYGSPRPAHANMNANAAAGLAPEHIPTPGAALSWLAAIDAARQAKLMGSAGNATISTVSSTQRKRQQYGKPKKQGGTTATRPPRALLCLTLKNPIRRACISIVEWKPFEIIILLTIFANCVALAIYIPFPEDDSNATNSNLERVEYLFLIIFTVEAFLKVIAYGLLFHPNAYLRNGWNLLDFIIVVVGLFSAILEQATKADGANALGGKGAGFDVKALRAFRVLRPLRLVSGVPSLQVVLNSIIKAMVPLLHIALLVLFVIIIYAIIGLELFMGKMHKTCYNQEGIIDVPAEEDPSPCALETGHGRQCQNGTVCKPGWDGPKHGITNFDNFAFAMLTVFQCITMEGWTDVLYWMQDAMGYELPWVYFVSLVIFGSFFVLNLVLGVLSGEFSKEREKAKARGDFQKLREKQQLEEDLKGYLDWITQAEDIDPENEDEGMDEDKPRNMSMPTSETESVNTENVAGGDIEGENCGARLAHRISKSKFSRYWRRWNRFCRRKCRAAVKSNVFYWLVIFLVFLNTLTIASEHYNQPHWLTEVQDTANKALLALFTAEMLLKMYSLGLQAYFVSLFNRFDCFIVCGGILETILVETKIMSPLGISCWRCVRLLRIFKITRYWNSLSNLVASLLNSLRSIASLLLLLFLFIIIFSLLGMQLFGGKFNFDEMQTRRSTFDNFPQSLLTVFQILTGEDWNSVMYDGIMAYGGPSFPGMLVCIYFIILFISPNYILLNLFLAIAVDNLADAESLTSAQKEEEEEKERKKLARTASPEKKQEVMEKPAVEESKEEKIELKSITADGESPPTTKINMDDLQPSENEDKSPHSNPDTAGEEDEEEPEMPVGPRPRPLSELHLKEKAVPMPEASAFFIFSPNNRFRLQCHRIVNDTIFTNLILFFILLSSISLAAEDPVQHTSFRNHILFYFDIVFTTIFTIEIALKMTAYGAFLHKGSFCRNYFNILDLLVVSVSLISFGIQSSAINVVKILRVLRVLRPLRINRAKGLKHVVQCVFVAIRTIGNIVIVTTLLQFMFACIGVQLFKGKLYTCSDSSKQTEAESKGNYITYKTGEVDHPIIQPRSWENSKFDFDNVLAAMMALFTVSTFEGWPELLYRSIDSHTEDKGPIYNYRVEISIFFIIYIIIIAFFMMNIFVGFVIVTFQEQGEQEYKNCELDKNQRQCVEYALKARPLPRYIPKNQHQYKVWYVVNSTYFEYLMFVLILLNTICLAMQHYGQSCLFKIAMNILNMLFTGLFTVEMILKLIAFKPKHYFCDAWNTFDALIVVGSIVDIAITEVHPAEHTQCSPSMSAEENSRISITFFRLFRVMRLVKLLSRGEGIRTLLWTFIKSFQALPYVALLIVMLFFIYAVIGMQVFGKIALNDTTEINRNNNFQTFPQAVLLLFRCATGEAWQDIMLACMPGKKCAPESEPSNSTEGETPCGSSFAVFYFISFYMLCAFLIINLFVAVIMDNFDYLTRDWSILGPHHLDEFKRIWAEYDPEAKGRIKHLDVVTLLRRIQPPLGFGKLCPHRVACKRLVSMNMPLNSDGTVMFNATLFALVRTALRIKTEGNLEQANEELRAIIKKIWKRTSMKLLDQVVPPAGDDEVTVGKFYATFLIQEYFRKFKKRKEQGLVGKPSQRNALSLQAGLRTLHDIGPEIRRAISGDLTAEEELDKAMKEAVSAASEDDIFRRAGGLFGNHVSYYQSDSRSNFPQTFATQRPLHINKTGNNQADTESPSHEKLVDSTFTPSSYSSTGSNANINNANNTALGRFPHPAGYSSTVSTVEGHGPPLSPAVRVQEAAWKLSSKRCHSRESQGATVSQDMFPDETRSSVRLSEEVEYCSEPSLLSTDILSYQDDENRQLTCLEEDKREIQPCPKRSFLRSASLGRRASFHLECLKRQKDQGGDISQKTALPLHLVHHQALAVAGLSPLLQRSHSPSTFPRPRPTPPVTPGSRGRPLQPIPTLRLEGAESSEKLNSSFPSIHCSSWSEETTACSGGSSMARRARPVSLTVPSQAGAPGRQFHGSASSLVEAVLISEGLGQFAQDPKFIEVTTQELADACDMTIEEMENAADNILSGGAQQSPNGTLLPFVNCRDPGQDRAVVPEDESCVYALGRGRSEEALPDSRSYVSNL

SMILES | Selectivity index [1] | IC50 [2] [nM] | pIC25 [3] | Decrease [4] [%]
CCO/C(O)=C1\C(COCc2cc(O)nc(CN3CCOCC3)n2)=NC(C)=C(C(=O)OC)C1c1cccc(Cl)c1Cl (centres undefined) | 32 | 3.98 | 6.9 | –
CCO/C(O)=C1\C(COCc2cc(=O)n(CCO)c(N)n2)=NC(C)=C(C(=O)OC)C1c1cccc(Cl)c1Cl (centres undefined) | 32 | 3.16 | 7 | –
COC(=O)C1=C(C)NC(C)=C(C(=O)OC)C1c1ccccc1[N+](=O)[O-] [NIFEDIPINE] | 8 | – | 7.5 | 77
